Reference: ChEMBL document CHEMBL1128440 (J Med Chem, 1995)

Assays:
[1] = Partition coefficient (logP); assay type: physicochemical; conditions: octanol/water; read-out: logP
How it was run: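 log P(o/w) (octanol/water) estimated by a reversed-phase HPLC method.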

[2] = target: T1, Progesterone receptor (Homo sapiens) (UniProt P06401); test: Binding selectivity index as the ratio of RBA value to that of NSB value.
T1 sequence (whole entry): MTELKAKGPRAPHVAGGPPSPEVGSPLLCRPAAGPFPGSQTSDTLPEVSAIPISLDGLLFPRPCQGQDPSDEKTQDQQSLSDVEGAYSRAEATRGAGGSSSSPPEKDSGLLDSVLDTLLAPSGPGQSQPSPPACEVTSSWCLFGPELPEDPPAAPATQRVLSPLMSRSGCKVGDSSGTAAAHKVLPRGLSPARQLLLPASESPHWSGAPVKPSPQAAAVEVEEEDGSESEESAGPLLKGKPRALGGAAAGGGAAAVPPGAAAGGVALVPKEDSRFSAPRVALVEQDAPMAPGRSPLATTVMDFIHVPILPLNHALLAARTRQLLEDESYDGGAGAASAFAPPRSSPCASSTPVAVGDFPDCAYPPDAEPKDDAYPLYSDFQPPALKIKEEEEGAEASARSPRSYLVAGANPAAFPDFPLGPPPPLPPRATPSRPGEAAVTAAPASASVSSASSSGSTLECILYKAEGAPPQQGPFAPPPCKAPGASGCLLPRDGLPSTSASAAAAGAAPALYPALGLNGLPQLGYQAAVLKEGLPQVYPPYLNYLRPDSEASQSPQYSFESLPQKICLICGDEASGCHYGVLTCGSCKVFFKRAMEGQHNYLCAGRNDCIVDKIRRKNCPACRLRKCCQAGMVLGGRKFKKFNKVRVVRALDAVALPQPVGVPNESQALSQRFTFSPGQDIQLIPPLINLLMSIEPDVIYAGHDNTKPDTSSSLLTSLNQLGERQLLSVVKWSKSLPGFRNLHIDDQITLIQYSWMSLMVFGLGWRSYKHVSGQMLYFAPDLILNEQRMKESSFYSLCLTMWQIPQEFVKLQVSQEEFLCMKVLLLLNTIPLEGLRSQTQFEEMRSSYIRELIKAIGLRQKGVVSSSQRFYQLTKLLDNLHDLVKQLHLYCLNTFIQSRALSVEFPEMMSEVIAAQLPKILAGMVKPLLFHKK
How it was run: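 BSI calculated as the ratio of RBA to NSB.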

[3] = target: T1, Progesterone receptor (Homo sapiens); test: Relative binding affinity against progesterone receptor at 0 degree Celsius determined in a competitive radiometric binding assay (R5020=100%).
How it was run: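 Competitive radiometric binding at 0 °C against tritium-labeled R5020 as the standard (RBA = 100). Values are the average of two experiments.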

[4] = target: T1, Progesterone receptor (Homo sapiens); test: Nonspecific binding affinity against progesterone receptor was estimated relative to compound R5020

Work on `CC1(c2ccc(F)cc2)O[C@@H]2CC3C4CCC5=CC(=O)CC[C@@H]5C4CC[C@]3(C)[C@]2(C(=O)CF)O1` (some centres undefined) yielded a logP [1] of 5.48, a BSI [2] of 65 and an RBA [3] of 282. It also gave an NSB [4] of 4.36.
